From PubChem
This is a sample that favours compounds with a hit; in the whole collection about 1.7% have one here.
PfG6PD inh – PfG6PD (Plasmodium falciparum) enzyme inhibition; AID 504690; PfGluPho enzyme, NADPH resazurin-diaphorase fluorescence; inhibition, % at 20 µM; actives 0.78% (n = 350,000);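 active means inhibition reaching at least a set limit at 20 µM in the primary screen, cut at about 59% in these data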;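 further: 0% = DMSO wells with substrate and 100% = DMSO wells lacking glucose-6-phosphate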
CXCR6 inh – blocks human CXCR6 beta-arrestin recruitment; CHO-K1 PathHunter CXCR6 beta-arrestin, luminescence; inhibition, % at 20 µM; actives 0.36% (n = 360,000); AID 602244; in the data active means inhibition above about 34%, passing the limit was not always enough;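 further: antagonist mode with CXCL16 agonist at 10 nM final; 0% = 10 nM CXCL16 with DMSO and 100% = unstimulated wells without agonist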
CCR6 antag – antagonists of human CCR6 receptor | CHO-K1 CCR6 PathHunter beta-arrestin, luminescence, CCL20-stimulated | inhibition, % at 20 µM | actives 0.49% (n = 340,000);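 active means compounds whose inhibition of the agonist-driven luminescence signal at 20 µM reaches about 50%, limit read from the data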;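 further: cells stimulated with CCL20 at 14 nM final; plate controls were DMSO with CCL20 for no effect and DMSO without agonist for full effect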
APJ antag – APJ receptor antagonism; P35414; actives 0.32% (n = 330,000); inhibition, % at 20 µM; AID 2521; CHO-K1 APJ beta-arrestin complementation, luminescence;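 active means inhibition above about 40% at 20 µM, limit read from the data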;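 further: cells challenged with 10 nM apelin-13 agonist together with compound; plate controls were apelin-13 plus DMSO wells for no effect and DMSO wells lacking apelin-13 for full effect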
Target sequence (P35414 whole entry, looked up): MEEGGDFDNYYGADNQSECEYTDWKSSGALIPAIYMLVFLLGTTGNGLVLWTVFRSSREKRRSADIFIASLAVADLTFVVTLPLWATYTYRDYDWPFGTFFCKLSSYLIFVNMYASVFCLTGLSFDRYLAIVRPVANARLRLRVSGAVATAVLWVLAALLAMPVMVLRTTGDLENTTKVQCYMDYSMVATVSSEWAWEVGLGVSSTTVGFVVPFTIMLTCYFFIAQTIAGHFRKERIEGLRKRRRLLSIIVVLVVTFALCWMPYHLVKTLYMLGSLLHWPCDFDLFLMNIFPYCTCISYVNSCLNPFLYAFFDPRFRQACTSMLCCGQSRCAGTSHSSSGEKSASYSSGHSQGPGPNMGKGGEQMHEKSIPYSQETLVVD
Beta2AR agonist – agonists of human beta-2 adrenergic receptor inducing internalization | Am2.2-beta2AR cells, FAP receptor internalization, flow cytometry | response, % (concentration not given with the values) | actives 0.43% (n = 340,000) | AID 504454;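 active means response above a set limit, near 3 SD of response in nonfluorescent compounds, cut at about 42% in these data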
APJ ag – agonists of human APJ apelin receptor; activation, % at 20 µM; CHO-K1 APJ PathHunter beta-arrestin, luminescence; 0% DMSO wells, 100% apelin; actives 0.11% (n = 330,000); P35414;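 active means activation more than six SD over the plate average, tested at 20 µM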;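 further: 0% = DMSO alone and 100% = apelin-13 at 10 nM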
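Assay system: engineered CHO-K1 APJ arrestin reporter cells; Amount: 1000 CHO-K1 reporter cells seeded per well; Dosing: one dose, 20 µM compound, 1% DMSO; Times: compound stimulation 90 min at 25 °C, detection 60 min; Measured by: luminescent beta-gal fragment complementation, chemiluminescent substrate; Read-out: APJ–arrestin association signal; Controls: DMSO vs Apelin-13 10 nM.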
Beta2AR ag CP1 – agonists of human beta-2 adrenergic receptor; Am2.2-beta2AR cells, FAP surface receptor, flow cytometry; hits give low values; percent response (surface receptor), % at 10 µM; actives 25% (n = 1,100); shares compounds with Beta2AR agonist; AID 540358;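 active means surface receptor percent response at or below 58%, roughly 3 SD from nonfluorescent compounds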
FAP fluor counter – counter-screen for beta-2AR agonists: fluorescence in Am2.2 cells; 1,100 tested, under 10 active; shares compounds with Beta2AR agonist; calls only at 10 µM; FAP fluorogen flow cytometry, fluorescence counterscreen; hits give low values; AID 588765;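 active means percent response below a set limit in fluorescence channel 1 and below 50% in channel 8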
Numbers without * were called inactive.

Results for CN=c1sc(C(=O)Nc2ccccc2)c(C)n1C ?
PfG6PD inh: 1; CXCR6 inh: -6; CCR6 antag: 7; APJ antag: 1; Beta2AR agonist: -10; APJ ag: 1

What do the screens show for `Cc1ccc(C(=O)NCCC(=O)N2CCCC2)cc1`?
PfG6PD inh: -13; CXCR6 inh: -3; CCR6 antag: 9; APJ antag: 8; Beta2AR agonist: 6; APJ ag: 0

How did O=S(=O)(Nc1cccc(-c2cn3cccnc3n2)c1)c1ccc(-c2ccccc2)cc1 do in these assays?
PfG6PD inh: -27; CXCR6 inh: -3; CCR6 antag: 7; APJ antag: -11; Beta2AR agonist: 110*; APJ ag: 6; Beta2AR ag CP1: 12*; FAP fluor counter: inactive

What do the screens show for `Fc1ccc(Nc2nc(NCc3ccco3)c3ccccc3n2)cc1`?
PfG6PD inh: 24; CXCR6 inh: -6; CCR6 antag: -1; APJ antag: -33; Beta2AR agonist: 33; APJ ag: 6; Beta2AR ag CP1: 60; FAP fluor counter: inactive

How did COc1c2c(c(OC)c3c1c(=O)c1ccccc1n3C)OCO2 do in these assays?
PfG6PD inh: 12; CXCR6 inh: 4; CCR6 antag: -2; Beta2AR agonist: -34

What do the screens show for `CC(=O)Nc1ccc(C(=O)COC(=O)CCc2ccccc2)c(F)c1`?
PfG6PD inh: -15; CXCR6 inh: 2; CCR6 antag: 4; APJ antag: -3; Beta2AR agonist: 0; APJ ag: -1

Results for COc1cc(/C=N/NC(=O)c2ccc(F)cc2)ccc1OC(=O)c1ccco1 ?
PfG6PD inh: 5; CXCR6 inh: -4; CCR6 antag: -5; APJ antag: -25; Beta2AR agonist: -2; APJ ag: 2

How did Cc1cc(C)c2c(N)c(-c3nnc(SCc4ccc(Cl)cc4)n3C)sc2n1 do in these assays?
PfG6PD inh: 8; CXCR6 inh: 6; CCR6 antag: 1; APJ antag: 13; Beta2AR agonist: 111*; APJ ag: -3; Beta2AR ag CP1: 21*; FAP fluor counter: inactive

Results for Cc1cccc(OCC(=O)Nc2ccc3c(c2)nc(CCN2CCN(C)CC2)n3C)c1 ?
PfG6PD inh: 2; CXCR6 inh: -3; CCR6 antag: 12; APJ antag: 0; Beta2AR agonist: -1; APJ ag: -3; Beta2AR ag CP1: 112; FAP fluor counter: inactive

What do the screens show for `CC(C)c1ccc(C(=O)NCCCN2CCN(CCCNC(=O)c3ccc(C(C)C)cc3)CC2)cc1`?
PfG6PD inh: 4; CXCR6 inh: -7; CCR6 antag: 10; APJ antag: 16; Beta2AR agonist: 46*; APJ ag: -2; Beta2AR ag CP1: 89; FAP fluor counter: inactive

What do the screens show for `Cc1ccc2c(c1)nnn2C1CCN(CC(=O)NCc2ccccc2F)CC1`?
PfG6PD inh: -20; CXCR6 inh: 15; CCR6 antag: 11; APJ antag: 13; Beta2AR agonist: 1; APJ ag: -4

What do the screens show for `CN(C)c1ccc(-c2nnn(CC(=O)Nc3ccccc3N3CCOCC3)n2)cc1`?
PfG6PD inh: 15; CXCR6 inh: -6; CCR6 antag: 1; APJ antag: 13; Beta2AR agonist: -14; APJ ag: 3; Beta2AR ag CP1: 105; FAP fluor counter: inactive

What do the screens show for `CCOC(=O)c1cn(CC(=O)Nc2cccc(F)c2)nn1`?
PfG6PD inh: 5; CXCR6 inh: -9; CCR6 antag: 11; APJ antag: 7; Beta2AR agonist: 0; APJ ag: -3

How did C=CCN1C(=O)c2ccc(C(=O)NCCc3ccc(OC)c(OC)c3)cc2C1=O do in these assays?
PfG6PD inh: -15; CXCR6 inh: -3; CCR6 antag: 9; APJ antag: -3; Beta2AR agonist: 3; APJ ag: 0

What do the screens show for `CCOC(=O)c1ccc(NC(=O)Cc2coc3cc4c(cc23)CCC4)cc1`?
PfG6PD inh: 5; CXCR6 inh: -6; CCR6 antag: 10; APJ antag: -2; Beta2AR agonist: 69*; APJ ag: 0; Beta2AR ag CP1: 45*; FAP fluor counter: inactive

What do the screens show for `O=C(NC12CC3CC(CC(C3)C1)C2)c1ccc([N+](=O)[O-])o1`?
PfG6PD inh: -8; CXCR6 inh: -12; CCR6 antag: -17; APJ antag: -13; Beta2AR agonist: -12; APJ ag: 1

Results for CC(=O)Cn1cnc2scc(-c3ccc(C)c(C)c3)c2c1=O ?
PfG6PD inh: 13; CXCR6 inh: 23; CCR6 antag: 5; APJ antag: 9; Beta2AR agonist: -5; APJ ag: -3

Results for CCN(CC)S(=O)(=O)c1ccc2oc(Nc3ccc(OC)cc3)nc2c1 ?
PfG6PD inh: 16; CXCR6 inh: 5; CCR6 antag: 17; APJ antag: 10; Beta2AR agonist: 14; APJ ag: 0

How did Cc1cc(N2CCN(c3ccc([N+](=O)[O-])c4cccnc34)CC2)c2ccccc2n1 do in these assays?
PfG6PD inh: 37; CXCR6 inh: 6; CCR6 antag: 8; APJ antag: -12; Beta2AR agonist: 95*; APJ ag: 4; Beta2AR ag CP1: 80; FAP fluor counter: inactive

How did CC1NC(=O)c2ccccc2-n2c1nc1cc(F)ccc1c2=O (stereo unspecified) do in these assays?
APJ antag: -1; APJ ag: -3

Results for Fc1ccc(-c2nn3c(C4COc5ccccc5O4)nnc3s2)cc1 (stereo unspecified) ?
PfG6PD inh: 56; CXCR6 inh: -5; CCR6 antag: 24; APJ antag: -16; Beta2AR agonist: -8; APJ ag: -3

Results for COc1ccc2[nH]cc(CCNC(=O)/C=C/[C@H]3O[C@@H](n4cnc5c(NC(=O)c6ccccc6)ncnc54)[C@H](O)[C@@H]3O)c2c1 ?
CXCR6 inh: -7

How did Cc1c(OCC(=O)NC2CCN(Cc3ccccc3)CC2)ccc2c3c(c(=O)oc12)CCC3 do in these assays?
PfG6PD inh: -2; CXCR6 inh: -5; CCR6 antag: 43; APJ antag: 20; Beta2AR agonist: 12; APJ ag: -2

How did C=C1CCC2C(C)(C)[C@H](O)CC[C@@]2(C)[C@@H]1COc1cc(=O)oc2ccccc12 (stereo partly specified) do in these assays?
PfG6PD inh: 10; CXCR6 inh: -3; CCR6 antag: 4; APJ antag: -6; Beta2AR agonist: -4; APJ ag: 10

How did Cc1ccc(Nc2c(-c3ccccn3)nc3cc(C)ccn23)cc1 do in these assays?
PfG6PD inh: 4; CXCR6 inh: 40*; CCR6 antag: 57*; APJ antag: 39; Beta2AR agonist: 76*; APJ ag: -4; Beta2AR ag CP1: 128; FAP fluor counter: inactive
